# Assays:
# KB 3-1 = assay: Resistance index determined as the ratio of IC50 of doxorubicin with compound (1 ug/mL) in KB VJ300 cells divided by the control tested in vitro; format: functional, Homo sapiens
# Rattus norvegicus = species on record: Rattus norvegicus; assay: Calcium antagonistic activity determined by the inhibitory effect on high-potassium depolarization-induced contracture in isolated rat aorta.; format: functional
# Mus musculus [1] = assay: Survival days of vincristine (0.1 mg/kg, ip) treated mice after 100 mg/kg, ip dose divided by survival days of mice treated by vincristine (0.1 mg/kg, ip) alone; format: functional; settings: route intraperitoneal
# In short: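 Mice bearing P388 leukemia cells were given vincristine 0.1 mg/kg ip together with the test agent at 100 mg/kg ip. Survival days were recorded. Antitumor activity (%) is survival days with the combination divided by survival days of mice given vincristine 0.1 mg/kg ip alone.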
# Mus musculus [2] = assay: Survival days of vincristine (0.1 mg/kg, ip) treated mice after 30 mg/kg, ip dose divided by survival days of mice treated by vincristine (0.1 mg/kg, ip) alone; format: functional; settings: route intraperitoneal
# In short: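 In P388 leukemia-bearing mice, the test agent was dosed at 30 mg/kg ip with vincristine 0.1 mg/kg ip. Survival time was recorded. The value (%) is the ratio of survival days under the combination to survival days under vincristine 0.1 mg/kg ip alone.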
SMILES,Resistance index (KB 3-1),IC50 (Rattus norvegicus) [µM],Activity (Mus musculus [1]) [%],Activity (Mus musculus [2]) [%]
CCCCCC1C(C(=O)OCCc2ccc(N(C)C)cc2)=C(C)N=C(C)/C1=C(/O)OCCCN1CCN(C(c2ccccc2)c2ccccc2)CC1 (stereo unspecified),23.5,–,–,–
CCCCCC1C(C(=O)OCCCc2ccccc2)=C(C)N=C(C)/C1=C(/O)OCCCc1ccccc1 (stereo unspecified),22.7,–,–,–
CCCCCC1C(C(=O)OCCN(C)Cc2ccccc2)=C(C)N=C(C)/C1=C(/O)OCCN(C)Cc1ccccc1 (stereo unspecified),3.9,115,128,–
CCCCCC1C(C(=O)OCCCc2ccccn2)=C(C)N=C(C)/C1=C(/O)OCCCN1CCN(C(c2ccccc2)c2ccccc2)CC1 (stereo unspecified),1.7,–,120,–
CCCCCC1C(C(=O)OCCCc2cccnc2)=C(C)N=C(C)/C1=C(/O)OCCCN1CCN(C(c2ccccc2)c2ccccc2)CC1 (stereo unspecified),1.1,175,–,143
CCCCCC1C(C(=O)OCCN(C)Cc2ccccc2)=C(C)N=C(C)/C1=C(/O)OCCCc1cccnc1 (stereo unspecified),1.4,135,144,–
CC1=NC(C)=C(C(=O)OCc2ccncc2)C(C2=C(C)SCCS2)/C1=C(\O)OCc1ccncc1 (stereo unspecified),–,8.7,–,–
CCCCCC1C(C(=O)OCCc2ccc(N(C)C)cc2)=C(C)N=C(C)/C1=C(/O)OCCc1ccc(N(C)C)cc1 (stereo unspecified),11.2,–,–,–
CCCCCC1C(C(=O)OCCCc2cccnc2)=C(C)N=C(C)/C1=C(/O)OCCCc1cccnc1 (stereo unspecified),2,46,161,–
CCCCCC1C(C(=O)OCCCc2ccncc2)=C(C)N=C(C)/C1=C(/O)OCCCN1CCN(C(c2ccccc2)c2ccccc2)CC1 (stereo unspecified),1,–,–,–
CCCCCC1C(C(=O)O/C=C/Cc2cccnc2)=C(C)N=C(C)/C1=C(/O)O/C=C/Cc1cccnc1 (stereo unspecified),1.8,–,89,–
CCCCCC1C(C(=O)OCCCc2cccnc2)=C(C)N=C(C)/C1=C(/O)OCCCN1CCN(Cc2ccccc2)CC1 (stereo unspecified),1,33,150,–
CCCCCC1C(C(=O)OCCCN2CCN(Cc3ccccc3)CC2)=C(C)N=C(C)/C1=C(/O)OCCCN1CCN(Cc2ccccc2)CC1 (stereo unspecified),1.1,230,127,–
CCCCCC1C(C(=O)OCCc2ccc(N(C)C)cc2)=C(C)N=C(C)/C1=C(/O)OCCCc1cccnc1 (stereo unspecified),1.8,45,125,–
COC(=O)C1=C(C)NC(C)=C(C(=O)OCCN(C)Cc2ccccc2)C1c1cccc([N+](=O)[O-])c1 (stereo unspecified) [NICARDIPINE],–,1.4,–,–
